Source: PubChem (Sanford-Burnham Center for Chemical Genomics)
In the library only some 0.79% were active in any assay of this set; here they are far more common.
mIAP block – inhibitors of mouse IAP, primary screen, biochemical, luminescence, uHTS; purified mouse IAP, CDP-Star luminescence, 30 min; inhibition, % at 10 µM; 0.2% of 330,000 active;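 active = inhibition of at least 40% at 10 µM in the primary screen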;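 note: plate controls were DMSO with enzyme for no effect and no enzyme wells for full effect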
hIAP block – human IAP inhibitors, primary screen, biochemical, luminescence, uHTS; inhibition, % at 10 µM; 0.12% of 330,000 active; Intestinal-type alkaline phosphatase (Homo sapiens), P09923; purified IAP, CDP-Star luminescence, 30 min;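 active = inhibition reaching a set limit with compound at 10 µM in the primary screen, cut at about 35% in these data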;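 note: plate controls were DMSO wells with enzyme for no effect and no-enzyme buffer wells for full effect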
Target sequence (P09923 whole entry, looked up): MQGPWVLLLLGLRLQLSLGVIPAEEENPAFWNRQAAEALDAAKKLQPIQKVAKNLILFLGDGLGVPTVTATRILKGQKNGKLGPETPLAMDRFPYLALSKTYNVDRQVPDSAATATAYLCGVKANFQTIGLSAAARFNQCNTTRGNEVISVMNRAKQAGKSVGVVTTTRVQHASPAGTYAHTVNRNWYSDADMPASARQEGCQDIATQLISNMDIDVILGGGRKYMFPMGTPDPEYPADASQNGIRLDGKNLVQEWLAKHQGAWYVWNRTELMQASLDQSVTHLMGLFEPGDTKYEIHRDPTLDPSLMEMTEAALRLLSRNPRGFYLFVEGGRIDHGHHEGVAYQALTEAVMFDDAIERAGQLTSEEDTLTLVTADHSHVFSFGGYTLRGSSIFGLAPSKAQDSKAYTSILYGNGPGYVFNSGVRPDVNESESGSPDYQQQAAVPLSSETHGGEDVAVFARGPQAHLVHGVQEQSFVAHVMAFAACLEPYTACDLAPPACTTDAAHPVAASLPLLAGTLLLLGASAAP
bIAP activator – bovine intestinal alkaline phosphatase activators, primary screen, biochemical, bovine IAP, CDP-star luminescence. alkaline phosphatase, intestinal [Bos taurus]. activation factor at 20 µM. 0.17% of 200,000 active. purified bovine IAP, 30 min; active compounds read high; fold of DMSO-control signal, blank-subtracted. AID 1016, 2008;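 active = activation factor of 2 or more at 20 µM, a signal rise over negative controls twice the positive control's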
mIAP act – activators of mouse IAP, primary screen, biochemical, luminescence, uHTS; intestinal alkaline phosphatase [Mus musculus]; muIAP, CDP-Star luminescence, 30 min; active compounds read high; 1 = vehicle-only enzyme signal, 0 = enzyme-free wells; activation factor at 10 µM; 0.24% of 330,000 active;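 active = activation factor of at least 2 at 20 µM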
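System: Mouse IAP enzyme | Also added: CDP-Star substrate | Dosing: Compounds dispensed in DMSO | Schedule: 30 min enzyme-substrate-compound incubation at room temperature | Technique: Chemiluminescence readout | Control set: DMSO-only wells and no-enzyme negative control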
hIAP activ – human IAP activators, primary screen, biochemical, luminescence, uHTS. Intestinal-type alkaline phosphatase (Homo sapiens), P09923. purified human IAP, CDP-Star luminescence, 30 min; active compounds read high; 1 = vehicle-only enzyme, 0 = enzyme-free background. activation factor at 10 µM. 0.16% of 330,000 active. AID 2524, 2010;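 active = activation factor of the enzyme at least 2-fold when tested at 20 µM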
bIAP inhibitor – bovine intestinal alkaline phosphatase inhibitors, primary screen, selectivity assay for TNAP inhibitor project, biochemical, bovine IAP, CDP-star luminescence. alkaline phosphatase, intestinal [Bos taurus]. purified bovine IAP, 30 min. inhibition, % at 20 µM. 190,000 tested, under 10 active;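 active = over 50% inhibition of intestinal alkaline phosphatase at 20 µM in the single-dose screen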
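Incubation: 30 min reaction at room temperature / Material: purified bovine intestinal alkaline phosphatase (IAP) enzyme / Input: enzyme at 1/65,000,000 dilution / Dosing: 20 µM single dose / Signal: CDP-star luminescence signal / Reagent: CDP-star chemiluminescent phosphatase substrate, 30 µM final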
hIAP act conf – human IAP activators, confirmation, biochemical, luminescence, single concentration, uHTS hits. shares compounds with hIAP activ. 10% of 880 active. activation (%Activity, negative = activation), % at 8.3 µM. purified IAP, CDP-Star luminescence, 30 min; active compounds read low. AID 434926, 2010;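 active = at least twofold enzyme activation in any of six single-dose repeats, which the averaged readout prints as negative percent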
* = called active by the depositor; x = no result shown.

SMILES	mIAP block	hIAP block	bIAP activator	mIAP act	hIAP activ	bIAP inhibitor	hIAP act conf
CC(C)n1c(NCc2nc3ccccc3n2C)nc2ccccc21	-28	6	1.7	1.3	0.94	-67	x
O=C(CC(=O)c1ccccc1)Nc1ccccc1	5	7	x	0.95	0.93	x	x
CCN(CC)C(=O)Cc1cc(C(=O)O)c2ccccc2n1	-8	-103	1.1	1.1	2*	-7	0
CC(Cc1cccs1)NC(=S)Nc1ccccc1 (configuration not stated)	-10	9	1	1.1	0.91	5	x
CCNC(=O)Cc1c(OC)ccc2cc(Br)ccc12	0	43*	1	1	0.57	4	16
COc1ccc(N2CCN(C(=O)CSc3nnc4c5cc(C)ccc5n(C)c4n3)CC2)cc1	7	-160	0.9	0.93	2.6*	7	-69
COc1ccc(NC(=O)C2CCN(Cc3cnn(-c4ccccc4)c3-n3cccc3)CC2)cc1OC	-71	-100	3.3*	1.7	2*	-225	-55
CCCn1c(N/N=C\C=C\c2ccccc2)nc2c1c(=O)[nH]c(=O)n2C	12	-123	1.4	0.88	2.2*	-44	2
CC(C)c1ccc(S(=O)(=O)Nc2ccc(O)c(Sc3ncn[nH]3)c2)cc1	35	-69	x	0.65	1.7	x	x
Cc1ccc(S(=O)(=O)NCC(=O)NNC(=O)c2ccccc2Cl)cc1C	28	-121	x	0.72	2.2*	x	-9
O=C(Nc1ccc(N2CCCCCC2)cc1)c1cccc(S(=O)(=O)N2CCOCC2)c1	-5	2	x	1.1	0.98	x	x
COc1ccc(NC(=O)CCN2CCN(S(=O)(=O)c3cc(Cl)ccc3OC)CC2)cc1	6	36*	1	0.94	0.64	4	36
CCOC(=O)c1sc(NC(=O)CSc2nc(C)cc(-c3ccccc3)n2)c(C#N)c1C	18	0	0.9	0.82	1	15	x
COc1ccc(CCNC(=O)CCc2cn(C)c3ccccc23)c(OC)c1OC	2	-5	x	0.98	1.1	x	x
CCN(Cc1ccccc1)c1ccc(N=Nc2nn(C)c(C)c2[N+](=O)[O-])cc1	34	35	0.9	0.66	0.65	6	x
CC(=O)N/N=C/c1cc(C)n(-c2ccc(Br)cc2)c1C	-10	-14	1.2	1.1	1.1	-16	x
OCCNc1ncnc2c1nnn2Cc1ccccc1	-9	10	x	1.1	0.91	x	x
COc1ccc(OC)c(C2CC(=O)N3CN(c4ccccc4)CSC3=C2C#N)c1 (configuration not stated)	37	2	0.9	0.63	0.98	5	x
Cc1ccc(CNc2nc(C)c(C(=O)N(C)C)s2)cc1	-1	5	x	1	0.95	x	x
C=CCOc1cccc(CNc2cccc(C(=O)O)c2)c1	-2	-1	x	1	1	x	x
Cc1cccc(N=Cc2cc3c(cc2[N+](=O)[O-])OCO3)c1	19	-6	1	0.81	1.1	2	x
O=C(O)Cn1nnc(-c2cccs2)n1	3	4	1	0.97	0.96	-1	x
C[C@H](CO)N1C[C@H](C)[C@@H](CN(C)S(=O)(=O)c2ccccc2)Oc2ccc(NC(=O)C3CC3)cc2C1=O	-3	-32	x	1	1.3	x	x
CC(=O)c1cccc(NC(=O)NC2CCCc3ccccc32)c1 (configuration not stated)	-38	4	1	1.4	0.96	0	x
c1ccc2c3c(cc(N4CCOCC4)c2c1)OC1(N2CCOCC2)CCCCC1O3 (configuration not stated)	10	85*	1.1	0.9	0.15	-8	-5
SMILES	mIAP block	hIAP block	bIAP activator	mIAP act	hIAP activ	bIAP inhibitor	hIAP act conf
CCS(=O)(=O)Nc1cc2c3c(c1)CCC(=O)N3CCC2	2	37*	x	0.98	0.63	x	10
COC(=O)N=Nc1c(O)[nH]c2ccc(Br)cc12	9	44*	x	0.91	0.56	x	-37
COc1c(C)cccc1C(=O)NC(=S)Nc1ccccc1N1CCCC1	11	35*	x	0.89	0.65	x	-34
O=C(NNC(=S)NC1CCCCC1)c1ccccc1Br	-3	-101	x	1	2*	x	-43*
COc1cccc(/C=N/NC(=O)c2ccc(=O)[nH]n2)c1O	11	-144	x	0.89	2.4*	x	2
Cc1cccc(N(C)c2ncnc3onc(-c4ccc(F)cc4)c23)c1C	-5	18	x	1	0.82	x	x
CC(=O)Nc1ccc(S(=O)(=O)NCC(=O)NNC(=O)c2csc(N3CCOCC3)n2)cc1	23	-113	x	0.77	2.1*	x	-39
N#CC(C#N)=NNc1ccc([N+](=O)[O-])cc1	34	35*	x	0.66	0.65	x	-62
O=C(COc1ccc(-c2nnco2)cc1)Nc1ccc(C(F)(F)F)cc1	-4	4	x	1	0.96	x	x
CN(Cc1ccccc1)C(=O)Nc1ccc(Cl)cc1	-4	-102	x	1	2*	x	-59*
CC1CCCCC1NC(=O)COC(=O)c1ccccc1NC(=O)c1ccco1 (configuration not stated)	-2	82*	1.1	1	0.18	-12	3
CCn1cc(Cl)c(C(=O)Nc2c(C)nn(Cc3c(F)c(F)c(F)c(F)c3F)c2C)n1	9	4	x	0.91	0.96	x	x
Nc1nc(-c2ccccc2)c(N=Nc2cccc3ccccc23)s1	30	35*	1	0.69	0.65	0	15
COc1ccc(CC(=O)NNC(=O)c2cc(C)[nH]n2)cc1	21	-43	x	0.79	1.4	x	x
COc1ccc(S(=O)(=O)N2CCc3ccccc32)cc1[N+](=O)[O-]	0	-4	x	1	1	x	x
Cn1nc(C(=O)NC2CCCCC2)c2ccccc2c1=O	4	12	1	0.96	0.88	4	x
CCN(CC)C(=O)COc1ccc(S(=O)(=O)N2CCOCC2)cc1	-7	-145	0.9	1.1	2.4*	8	-26
Cc1ccc2oc(C(=O)Nc3nnc(C)s3)c(C)c2c1	-4	5	1	1	0.95	5	x
